Screening results (PubChem)
Shown are actives, neighbours in structure and some others; about 2.3% of the full set was active somewhere.
TAAR1 antagonist = antagonists of human TAAR1. inhibition, % at 3 µM. Q96RJ0. CHO RD-HGA16 TAAR1, Fluo-8 calcium fluorescence, antagonist. 1.5% of 360,000 active;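 active = inhibition above a per-plate cutoff, the mean inhibition of test compounds on that plate plus 3 SD, cut at about 49% in these data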;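 also: 0% = DMSO plus EC80 beta-PEA response and 100% = DMSO alone without agonist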
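Material: CHO RD-HGA16 cells bearing hTAAR1; compound dosing: one-point dosing, 3 µM nominal final; schedule: dye loading 75 min at 37 °C, then 30 min room temperature; measured by: calcium fluorescence with Fluo-8; control set: vehicle and agonist controls; replication: n of 1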
OXTR agonist = human OXTR agonism | CHO-OTR cells, Fluo-8 calcium fluorescence; normalized: DMSO 0%, oxytocin 100% | activation, % at 3 µM | 0.32% of 320,000 active;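 active = activation above the mean of all tested compounds plus 3 SD, cutoff set per screening run, cut at about 20% in these data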;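 also: peak over basal fluorescence ratio from a 100 s FLIPR kinetic read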
Target sequence (P30559 whole entry, looked up): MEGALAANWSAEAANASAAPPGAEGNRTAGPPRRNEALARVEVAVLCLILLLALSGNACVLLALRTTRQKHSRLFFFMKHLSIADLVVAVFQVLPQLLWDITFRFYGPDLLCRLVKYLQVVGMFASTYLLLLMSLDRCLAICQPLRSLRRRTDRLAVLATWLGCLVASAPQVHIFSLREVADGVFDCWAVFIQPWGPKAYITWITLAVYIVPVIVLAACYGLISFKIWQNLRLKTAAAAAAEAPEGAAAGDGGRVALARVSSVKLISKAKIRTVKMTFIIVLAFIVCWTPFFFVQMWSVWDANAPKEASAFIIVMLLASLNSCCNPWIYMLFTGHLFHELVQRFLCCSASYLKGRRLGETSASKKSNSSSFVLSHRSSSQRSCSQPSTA
TAAR1 agonist = agonists of human TAAR1. Q96RJ0. CHO RD-HGA16 TAAR1, Fluo-8 calcium fluorescence; vehicle wells 0%, saturating PEA agonist 100%. activation, % at 3 µM. 0.99% of 360,000 active. AID 624467;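 active = activation above the mean activation of all test compounds in the run plus 3 SD, cut at about 38% in these data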
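Repeats: no replicates (n 1) | Material: CHO-derived RD-HGA16 cells with stable Gα16 and human TAAR1 | Technique: Kinetic Fluo-8 calcium fluorescence | Schedule: 17-24 h seeding, 75 min 37 °C dye, 30 min RT | Evaluation: % activation from peak over basal fluorescence ratio, DMSO-to-PEA scaled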
OXTR potentiator = human OXTR potentiation | CHO-OTR cells, Fluo-8 calcium fluorescence, potentiator mode; 0% = oxytocin EC15, 100% = EC100 | 0.061% of 320,000 active | activation, % at 3 µM | P30559 | AID 2445;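 active = activation above that plate's cutoff, the mean activation of tested compounds plus 3 SD, cut at about 6.6% in these data, passing the limit was not always enough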;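 also: 100% uses oxytocin at 75 nM as the full agonist control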
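assay system = CHO-OTR cells, human receptor | schedule = compound 6 min at room temperature before oxytocin, 100 s read | detection = Fluo-8 intracellular calcium fluorescence, ex 470-495, em 515-575 nm | evaluation = normalized max/min fluorescence ratio, % activation | control set = EC15 oxytocin alone as 0%, 75 nM oxytocin (EC100) as 100%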
V1R ag counter = V1a receptor agonism, counter-screen for OXTR agonists; P37288; CHO-V1R cells, Fluo-8 calcium fluorescence, agonist mode; 0% DMSO, 100% 3 nM vasopressin; activation, % at 3 µM; 0.25% of 320,000 active;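 active = activation above the mean activation of all tested compounds plus 3 SD, per screening run, cut at about 20% in these data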;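 also: signal is peak over basal fluorescence ratio across a 100 second FLIPR read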
Target sequence (P37288 whole entry, looked up): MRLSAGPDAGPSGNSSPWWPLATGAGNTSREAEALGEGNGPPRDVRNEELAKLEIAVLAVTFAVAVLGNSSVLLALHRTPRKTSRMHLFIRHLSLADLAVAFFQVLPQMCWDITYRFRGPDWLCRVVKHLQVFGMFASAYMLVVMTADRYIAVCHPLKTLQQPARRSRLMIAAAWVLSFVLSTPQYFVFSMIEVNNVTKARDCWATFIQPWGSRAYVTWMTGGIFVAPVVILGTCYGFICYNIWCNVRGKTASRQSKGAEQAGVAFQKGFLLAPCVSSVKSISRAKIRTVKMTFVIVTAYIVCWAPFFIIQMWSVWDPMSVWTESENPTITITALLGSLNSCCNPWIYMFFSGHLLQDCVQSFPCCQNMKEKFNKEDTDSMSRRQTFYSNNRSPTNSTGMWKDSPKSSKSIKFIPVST
TAAR1 ag conf = confirmation of human TAAR1 agonists; activation, % at 3 µM; 82% of 2,400 active; shares compounds with TAAR1 agonist; CHO RD-HGA16 TAAR1, Fluo-8 calcium fluorescence; scaled: DMSO 0%, maximal phenethylamine 100%;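 active = activation above a cutoff set at the run's mean compound activation plus 3 SD, cut at about 39% in these data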
Ga16 ag counter = counter-screen for TAAR1 agonists: nonselective agonists in parental cells; CHO-Ga16 parental, Fluo-8 calcium fluorescence; normalized to maximal ATP response, DMSO zero; 50% of 2,400 active; activation, % at 3 µM; shares compounds with TAAR1 agonist;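 active = activation above the run cutoff, the mean activation over all tested wells plus 3 SD, cut at about 12% in these data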;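 also: 0% = DMSO wells and 100% = maximal ATP response on the peak over basal ratio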
TAAR1 desensitize = human TAAR1 agonist that also desensitizes the receptor. CHO RD-HGA16 hTAAR1, Fluo-8 calcium, beta-PEA response inhibition. inhibition, % at 3 µM. shares compounds with TAAR1 agonist. 46% of 2,400 active;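 active = inhibition above the run cutoff, the mean inhibition of all test compounds plus 3 SD, cut at about 49% in these data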;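 also: beta-PEA stimulus applied at its EC80; loss of beta-PEA calcium signal after compound pretreatment read as receptor desensitization; 0% = DMSO with beta-PEA at EC80 and 100% = DMSO alone without agonist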
Ga16 antag count = nonselective Ga16 antagonist in TAAR1 agonist counter-screen | shares compounds with TAAR1 agonist | CHO-Ga16 ATP-induced calcium, Fluo-8 fluorescence | inhibition, % at 3 µM | 39% of 2,400 active | AID 651952;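 active = inhibition above the plate's mean compound inhibition plus 3 SD, computed per plate, cut at about 22% in these data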;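 also: 0% = EC80 ATP with DMSO and 100% = DMSO wells without ATP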
Numbers without * were called inactive; / = no result shown.

SMILES | TAAR1 antagonist | OXTR agonist | TAAR1 agonist | OXTR potentiator | V1R ag counter | TAAR1 ag conf | Ga16 ag counter | TAAR1 desensitize | Ga16 antag count
Cc1cccc(COCC(CC(C)C)N2CCN(C(=O)c3ccc(C(F)(F)F)cc3)CCC2=O)c1 (stereo not given) | -3.7 | -1.5 | 1.7 | -10.0 | -0.4 | / | / | / | /
CCOc1cc(C2C(C(=O)N3CCOCC3)=C(C)NC3=C2C(=O)CCC3)ccc1O (stereo not given) | -1.9 | 0.7 | -0.4 | 0.8 | -0.6 | / | / | / | /
O=[N+]([O-])c1ccc(N2N=C(c3ccco3)CC2c2ccccc2)cc1 (stereo not given) | 41.7 | 2.3 | 8.6 | -17.4 | 3.9 | / | / | / | /
Cn1c(N/N=C\c2cccc(O)c2)cc(=O)n(C)c1=O | 6.7 | -1.4 | 51.9* | -2.5 | -0.1 | 76.6* | 0.6 | 15.0 | 4.8
O=C(c1ccccc1)c1ccc(OCC(O)CNCc2cccc(Cl)c2)cc1 (stereo not given) | 6.8 | / | 58.2* | / | / | 95.3* | 42.7* | 60.3* | 40.4*
CCN1C(=O)C2(C(C#N)=C(N)Oc3n[nH]c(C(C)C)c32)c2ccccc21 (stereo not given) | -9.2 | 6.2 | 0.9 | -8.2 | 0.3 | / | / | / | /
COc1ccc(CCC(=O)N2c3ccccc3N=C(c3ccc4c(c3)OCO4)C2C(=O)NCc2ccccc2)cc1 (stereo not given) | -36.7 | / | 0.5 | / | / | / | / | / | /
CCCC1=NN2C(=N)/C(=C\c3cc(C)n(Cc4ccccc4)c3C)C(=O)N=C2S1 | 100.6* | 48.1* | 117.1* | -18.1 | 43.4* | 110.9* | 96.3* | 106.2* | 100.3*
COc1ccc(NC(=O)c2cc(-c3ccco3)nc3ccccc23)cc1S(=O)(=O)N1CCOCC1 | 45.0 | -1.3 | 18.9 | -4.5 | -1.1 | / | / | / | /
Cc1ccc(OCC(O)CNCc2ccccc2)cc1C (stereo not given) | -28.3 | 4.4 | 5.7 | -11.0 | 2.0 | / | / | / | /
COC(=O)c1sc(NC(=S)NC(=O)c2ccccc2)nc1C | -16.6 | -1.2 | 12.2 | -1.0 | -0.1 | / | / | / | /
CCCOc1ccc(OC(=O)c2ccc(Br)o2)cc1 | 101.6* | 42.4* | 136.8* | -24.0 | 64.3* | 114.6* | 94.6* | 85.5* | 79.1*
COc1ccccc1NS(=O)(=O)c1ccc(C(=O)N2CCCC(C(F)(F)F)C2)cc1 (stereo not given) | 8.1 | 4.7 | 15.2 | -11.6 | 6.2 | / | / | / | /
CCOc1ccc(NS(=O)(=O)c2ccc(NC(=S)NC(=O)C(C)C)cc2)cc1 | 14.5 | 8.7 | 59.3* | -16.6 | 8.0 | 42.4* | 20.4* | 9.1 | 16.6
CC1=CC(C)(C)N(C(=O)c2ccc(F)cc2)c2cc3c(cc21)OCO3 | 36.9 | 12.8 | 59.0* | -8.7 | 9.2 | 62.5* | 40.8* | 45.6 | 33.8*
COc1cccc(-c2nc(CS(=O)(=O)CC(=O)N3CCc4ccccc4C3)c(C)o2)c1 | 0.5 | -1.0 | 66.6* | -8.6 | 2.2 | 86.9* | 2.8 | 42.6 | 8.9
Cc1ccc(-n2nnnc2SCC(=O)c2c(N)n(C3CC3)c(=O)[nH]c2=O)c(C)c1 | -17.9 | 1.1 | 54.7* | 3.8 | 2.0 | 24.2 | 7.7 | -6.4 | -8.9
O=C(COC(=O)/C=C/c1cccs1)Nc1ccc(Cl)cc1F | 73.6* | -1.6 | 59.0* | 2.5 | -0.5 | 29.5 | 3.5 | 21.2 | 8.6
O=[N+]([O-])c1ccc(NC(=S)N2CCc3ccccc3C2)cc1 | 30.5 | 2.9 | 60.5* | -12.9 | 4.4 | 80.8* | 10.5 | 63.3* | 21.7*
CC(C)Nc1nc(NC(C)(C)C)nc(Oc2ccc(=O)n(-c3ccccc3)n2)n1 | -16.0 | 2.3 | 69.7* | 6.1 | 11.6 | 75.5* | 54.0* | -0.6 | 1.2
Cc1cccc(NC(=O)Nc2ccncc2)c1 | 15.3 | 2.7 | 52.9* | -6.7 | 3.1 | 76.5* | 3.4 | 35.7 | -1.2
CN(CCNC(=O)c1ccc(CS(=O)(=O)c2c(Cl)cccc2Cl)o1)CCc1ccccc1 | -16.7 | 0.5 | 44.1* | -7.5 | 0.8 | 55.1* | 5.1 | 8.1 | 6.6
COc1cc(C=NCC2OCCc3ccccc32)cc(OC)c1 (stereo not given) | / | 0.6 | / | -1.9 | 0.9 | / | -0.3 | / | 9.3
Nc1ccc(C#Cc2ccc3c(=O)c4ccccc4oc3c2)cc1 | 13.3 | -0.3 | 1.9 | -7.8 | 0.6 | / | / | / | /
CC(C)(C)c1ccc(C2(C)NC(=O)N(CC(=O)NCc3cccs3)C2=O)cc1 (stereo not given) | -22.4 | -0.5 | 5.0 | -5.2 | 1.6 | / | / | / | /
SMILES | TAAR1 antagonist | OXTR agonist | TAAR1 agonist | OXTR potentiator | V1R ag counter | TAAR1 ag conf | Ga16 ag counter | TAAR1 desensitize | Ga16 antag count
CC(NCc1ccc(OCc2ccc(Cl)cc2)cc1)C(O)c1ccccc1 (stereo not given) | 26.5 | 18.6 | 52.4* | -11.8 | 6.7 | 38.9* | 26.9* | 48.6* | 39.9*
Cc1c(Cc2ccccc2)c(=O)[nH]c(=O)n1C | -16.8 | / | 4.3 | / | / | / | / | / | /
Cc1ccc(S(=O)(=O)NC(=O)NCCc2ccccc2)cc1 | 18.0 | 0.1 | 71.4* | -0.2 | 0.1 | 81.0* | -0.2 | 36.6 | 13.3
c1ccc(N/N=C(\Cc2ncc[nH]2)c2ccccc2)cc1 | / | -0.5 | / | -4.5 | -0.6 | / | 3.9 | / | 9.4
Cc1ccc(NC(=O)COC(=O)c2cccc(N3C(=O)c4ccccc4C3=O)c2)cc1 | -0.2 | -0.2 | 5.1 | 0.2 | 1.2 | / | / | / | /
CCSc1sccc1C1C(C#N)=C(N)N(c2cccnc2)C2=C1C(=O)CC(C)(C)C2 (stereo not given) | 1.6 | 1.1 | 10.5 | -8.4 | 0.6 | / | / | / | /
COC(=O)c1nn(-c2cccc(C(F)(F)F)c2)c(=O)cc1Sc1ccccn1 | -2.4 | -0.5 | 12.1 | -12.2 | 0.5 | / | / | / | /
Cc1cccc(/C=N\Nc2cn[nH]c(=O)c2Cl)c1 | 69.9* | -2.2 | 53.2* | 1.4 | -1.7 | 87.9* | -1.7 | 71.6* | 0.3
CC1Cc2ccccc2N1C(=S)Nc1ccc(S(N)(=O)=O)cc1 (stereo not given) | 0.4 | 1.3 | 4.0 | 1.6 | 0.8 | / | / | / | /
Cc1cc(C)nc(/N=C(\N)Nc2ccc(S(N)(=O)=O)cc2)n1 | 5.1 | 0.4 | 3.0 | -12.5 | 0.2 | / | / | / | /
CN(C)C(=O)[C@@H]1C[C@H]1[C@@H](NC(=O)OCc1ccccc1)c1ccccc1 | 3.3 | 2.0 | 3.4 | -7.7 | 0.1 | / | / | / | /
Cc1cc(/C=C(\C#N)c2nc3ccccc3[nH]2)c(C)n1C | -11.9 | 0.8 | 1.8 | -8.5 | 0.2 | / | / | / | /
COc1ccc(-c2c(C)nc3c(-c4ccsc4)cnn3c2N)cc1 | 9.5 | 2.3 | 3.8 | -8.8 | 1.7 | / | / | / | /
CCc1nnc(N/N=C/c2cc(Br)c(O)cc2O)n1N | -15.3 | 0.8 | 6.7 | 4.2 | 0.5 | / | / | / | /
CCOC(=O)c1c(C)[nH]c(C(=O)/C(C#N)=C/c2ccc(OC)c(OC)c2)c1C | -26.8 | 0.3 | 8.2 | -7.8 | 0.2 | / | / | / | /
COc1ccc(Cc2nnc(NC(=O)CSc3ccc(C)cc3)s2)cc1 | -12.7 | 1.4 | 8.0 | 1.5 | -0.4 | / | / | / | /
